According to ChEMBL document CHEMBL4834433, “Calcitonin gene-related peptide (CGRP) receptor antagonists: Heterocyclic modification of a novel azepinone lead” (Bioorg Med Chem Lett, 2021):
pIC50, pKi: −log10 of the molar value. Values after ≈ are worked out from the molar mass of the structure shown.

What was measured:
[1] = Microsomal stability in rat microsomes assessed as parent compound remaining at […] measured after 10 mins; assay type: ADME, Microsome; details: read-out: Stabilty
[2] = Microsomal stability in monkey microsomes assessed as parent compound remaining at […] measured after 10 mins; assay type: ADME, Macaca mulatta, Liver, Microsome; details: rhesus monkey, read-out: Stabilty
[3] = Microsomal stability in human liver microsomes assessed as parent compound remaining at […] measured after 10 mins; assay type: ADME; details: read-out: Stabilty
[4] = biological target: T1, Calcitonin gene-related peptide type 1 receptor (Homo sapiens, UniProt O60894+Q16602); test: Displacement of [125I]CGRP from human CGRP receptor in human SK-N-MC cells measured after 2 hrs by scintillation counting analysis; assay type: cell-based
T1 sequence (Q16602 whole entry, one chain of several): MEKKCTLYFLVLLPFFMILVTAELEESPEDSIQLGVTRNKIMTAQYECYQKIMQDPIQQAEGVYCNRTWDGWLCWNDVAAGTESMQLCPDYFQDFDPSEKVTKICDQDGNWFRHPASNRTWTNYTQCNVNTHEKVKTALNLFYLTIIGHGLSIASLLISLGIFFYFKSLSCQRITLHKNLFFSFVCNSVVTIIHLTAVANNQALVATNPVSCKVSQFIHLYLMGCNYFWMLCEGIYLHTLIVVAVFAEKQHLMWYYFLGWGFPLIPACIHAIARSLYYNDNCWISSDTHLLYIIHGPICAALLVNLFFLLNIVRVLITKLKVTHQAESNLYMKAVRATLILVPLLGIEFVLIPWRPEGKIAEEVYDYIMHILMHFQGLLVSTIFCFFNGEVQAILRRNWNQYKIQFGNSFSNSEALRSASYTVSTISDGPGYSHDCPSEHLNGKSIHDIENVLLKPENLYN

[5] = biological target: Cytochrome P450 3A4 (Homo sapiens, UniProt P08684); test: Time dependent inhibition of CYP3A4 (unknown origin) measured after 30 mins; assay type: ADME
Chain of Cytochrome P450 3A4 (P08684 whole entry): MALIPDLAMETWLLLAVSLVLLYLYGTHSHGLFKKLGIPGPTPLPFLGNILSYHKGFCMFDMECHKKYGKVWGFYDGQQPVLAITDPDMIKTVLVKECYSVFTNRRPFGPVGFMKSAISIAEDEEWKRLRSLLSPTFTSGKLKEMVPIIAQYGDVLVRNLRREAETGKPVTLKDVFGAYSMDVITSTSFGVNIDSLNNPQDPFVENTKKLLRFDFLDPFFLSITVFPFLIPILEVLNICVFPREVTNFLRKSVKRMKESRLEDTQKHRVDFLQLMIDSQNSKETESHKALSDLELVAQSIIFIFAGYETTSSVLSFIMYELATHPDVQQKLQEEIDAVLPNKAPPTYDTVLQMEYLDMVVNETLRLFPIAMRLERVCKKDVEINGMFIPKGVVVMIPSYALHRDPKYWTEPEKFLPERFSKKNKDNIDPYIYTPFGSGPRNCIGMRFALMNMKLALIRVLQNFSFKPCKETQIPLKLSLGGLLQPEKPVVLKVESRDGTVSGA

[6] = Total plasma concentration in human CGRPalpha-induced migraine marmoset model at 7 mg/kg, sc measured after 15 to 105 mins; assay type: ADME, organism-based, Callithrix jacchus; details: in vivo, time 15-105 min
Summary of the method: (§1)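 In anesthetized marmosets given the antagonist sc at 0 min and iv hαCGRP (10 µg/kg) at −30, +15, +60 and +105 min, total plasma levels were taken at the 15, 60 and 105 min postdose test times.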

[7] = Fraction unbound in plasma of human CGRPalpha-induced migraine marmoset model at 7 mg/kg, sc measured after 15 to 105 mins; assay type: ADME, organism-based, Callithrix jacchus; details: time 15-105 min
[8] = Cmax in rat at 10 mg/kg, po; assay type: ADME, organism-based; set-up: route oral, dose 10 mg/kg; details: in vivo
Summary of the method: (§2)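 Rats received a single 10 mg/kg oral dose in 80% PEG400/10% DMAC/10% Tween 80.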

[9] = system: Callithrix jacchus; test: Antimigraine activity in human CGRPalpha-induced migraine marmoset model assessed as reduction in facial blood flow at 7 mg/kg, sc administered 30 mins after CGRPalpha stimulation measured after 105 mins by laser doppler method relative to control; assay type: functional; set-up: scale not given: the % may be the effect or the level left; details: 1.75 h
Summary of the method: (§3)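 Marmosets were anesthetized. Facial blood flow was raised by iv hαCGRP (10 µg/kg) given at −30, +15, +60 and +105 min relative to sc antagonist dosing at 0 min. Blood flow was read by laser Doppler flowmetry. Inhibition of the CGRP-induced increase was expressed against the predose vehicle control response at −30 min.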

[10] = system: Callithrix jacchus; test: Antimigraine activity in human CGRPalpha-induced migraine marmoset model assessed as reduction in facial blood flow at 7 mg/kg, sc administered 30 mins after CGRPalpha stimulation measured after 15 mins by laser doppler method relative to control; assay type: functional; set-up: scale not given: the % may be the effect or the level left; details: 0.25 h; summary of the method: as §3
[11] = Cmax in Cynomolgus monkey at 10 mg/kg, po; assay type: ADME, organism-based, Macaca fascicularis; set-up: route oral, dose 10 mg/kg; details: in vivo
[12] = Permeability form basolateral to apical side in human Caco2 cells; assay type: ADME, cell-based; details: Caco-2, read-out: permeability
[13] = Solubility in phosphate buffer at pH 7 using amorphous form of sample; assay type: physicochemical
Summary of the method: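 Solubility of the amorphous solid was measured in 50 mM phosphate buffer, pH 7.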

[14] = biological target: T1, Calcitonin gene-related peptide type 1 receptor; test: Antagonist activity against human CGRP receptor in human SK-N-MC cells assessed as inhibition of CGRP-stimulated cAMP production; assay type: functional, cell-based
[15] = system: Callithrix jacchus; test: Antimigraine activity in human CGRPalpha-induced migraine marmoset model assessed as reduction in facial blood flow at 7 mg/kg, sc administered 30 mins after CGRPalpha stimulation measured after 60 mins by laser doppler method relative to control; assay type: functional; set-up: scale not given: the % may be the effect or the level left; details: 1 h; summary of the method: as §3
[16] = Permeability form apical to basolateral side in human Caco2 cells; assay type: ADME, cell-based; details: Caco-2, read-out: permeability
[17] = Permeability of compound at pH 5.5 by PAMPA assay; assay type: ADME; details: read-out: permeability
[18] = Permeability of compound at pH 7.4 by PAMPA assay; assay type: ADME; details: read-out: permeability
[19] = Total plasma concentration in human CGRPalpha-induced migraine marmoset model at 3 mg/kg, sc measured after 15 to 105 mins; assay type: ADME, organism-based, Callithrix jacchus; details: in vivo, time 15-105 min; summary of the method: as §1
[20] = system: Callithrix jacchus; test: Antimigraine activity in human CGRPalpha-induced migraine marmoset model assessed as reduction in facial blood flow at 3 mg/kg, sc administered 30 mins after CGRPalpha stimulation measured after 15 to 105 mins by laser doppler method relative to control; assay type: functional; set-up: scale not given: the % may be the effect or the level left; details: time 15-105 min; summary of the method: as §3
[21] = Oral bioavailability in rat at 10 mg/kg; assay type: ADME, organism-based; details: in vivo; summary of the method: as §2
[22] = system: Callithrix jacchus; test: Antimigraine activity in human CGRPalpha-induced migraine marmoset model assessed as reduction in facial blood flow at 7 mg/kg, sc administered 30 mins after CGRPalpha stimulation measured after 15 to 105 mins by laser doppler method relative to control; assay type: functional; set-up: scale not given: the % may be the effect or the level left; details: time 15-105 min; summary of the method: as §3

O=C(C[C@@H]1Cc2cc(Cl)c3[nH]ccc3c2CN(CC(F)(F)F)C1=O)N1CCC(N2CCc3ccccc3NC2=O)CC1
remaining at 10 min [1]: 0.8%
remaining at 10 min [2]: 1.6%
remaining at 10 min [3]: 0.9%
pKi [4]: 9.07

NC(=O)c1c[nH]c2c(Cl)cc3c(c12)CN(CC(F)(F)F)C(=O)[C@H](CC(=O)N1CCC(n2c(=O)[nH]c4ncccc42)CC1)C3
remaining at 10 min [1]: 80%
remaining at 10 min [2]: 70%
remaining at 10 min [3]: 80%
pKi [4]: 9.40

O=C(C[C@@H]1Cc2cc(Cl)c3[nH]c(=O)n(CC(F)(F)F)c3c2CN(CC(F)(F)F)C1=O)N1CCC(N2CCc3ccccc3NC2=O)CC1
pIC50 [5]: 5.08
concentration [6]: 80 nM
fraction unbound [7]: 0.009
remaining at 10 min [1]: 54%
remaining at 10 min [2]: 87%
remaining at 10 min [3]: 58%
Cmax [8]: 270 nM
Activity [9]: 84%
Activity [10]: 26%
Cmax [11]: 87 nM
Papp B→A [12]: 2.4 ×10⁻⁶ cm/s
solubility [13]: < 1 µg/mL
pIC50 [14]: 9.92
Activity [15]: 65%
Papp A→B [16]: < 1.5 ×10⁻⁶ cm/s
Papp [17]: 51.3 ×10⁻⁶ cm/s
pKi [4]: 10.70

N#Cc1c[nH]c2c(Cl)cc3c(c12)CN(CC(F)(F)F)C(=O)[C@H](CC(=O)N1CCC(n2c(=O)[nH]c4ncccc42)CC1)C3
remaining at 10 min [1]: 40%
remaining at 10 min [2]: 7%
remaining at 10 min [3]: 40%
pKi [4]: 10.22

O=C(C[C@@H]1Cc2cc(Cl)c3[nH]c(=O)[nH]c3c2CN(CC(F)(F)F)C1=O)N1CCC(N2CCc3ccccc3NC2=O)CC1
remaining at 10 min [1]: 41%
remaining at 10 min [2]: 71%
remaining at 10 min [3]: 60%
Cmax [8]: 3 nM
pKi [4]: 10.72

Cn1c(=O)[nH]c2c(Cl)cc3c(c21)CN(CC(F)(F)F)C(=O)[C@H](CC(=O)N1CCC(N2CCc4ncccc4NC2=O)CC1)C3
remaining at 10 min [1]: 56%
remaining at 10 min [2]: 100%
remaining at 10 min [3]: 73%
Cmax [8]: 11 nM
pKi [4]: 10.37

O=C(C[C@@H]1Cc2cc(Cl)c3[nH]nnc3c2CN(CC(F)(F)F)C1=O)N1CCC(n2c(=O)[nH]c3ncccc32)CC1
remaining at 10 min [1]: 90%
remaining at 10 min [2]: 64%
remaining at 10 min [3]: 62%
pKi [4]: 9.36

O=C(C[C@@H]1Cc2cc(Cl)c3c(c2CN(CC(F)(F)F)C1=O)C(F)(F)C(=O)N3)N1CCC(n2c(=O)[nH]c3ncccc32)CC1
pIC50 [5]: < 4.40
concentration [6]: 140 nM
fraction unbound [7]: 0.054
remaining at 10 min [1]: 82%
remaining at 10 min [2]: 28%
remaining at 10 min [3]: 91%
Cmax [8]: 4 nM
Activity [9]: 56%
Activity [10]: 47%
Papp B→A [12]: 25.7 ×10⁻⁶ cm/s
solubility [13]: 15 µg/mL (≈ 23.9 µM)
Activity [15]: 48%
Papp [18]: 8.7 ×10⁻⁶ cm/s
Papp A→B [16]: < 1.5 ×10⁻⁶ cm/s
Papp [17]: 9.9 ×10⁻⁶ cm/s
pKi [4]: 9.89

O=C(C[C@@H]1Cc2cc(Cl)c3[nH]c(=O)n(CC(F)(F)F)c3c2CN(CC(F)(F)F)C1=O)N1CCC(n2c(=O)[nH]c3ncccc32)CC1
remaining at 10 min [1]: 90%
remaining at 10 min [2]: 41%
remaining at 10 min [3]: 90%
Cmax [8]: 3 nM
Papp B→A [12]: 16.5 ×10⁻⁶ cm/s
solubility [13]: < 1 µg/mL
Papp [18]: 2.3 ×10⁻⁶ cm/s
Papp A→B [16]: < 1.5 ×10⁻⁶ cm/s
Papp [17]: 2.8 ×10⁻⁶ cm/s
pKi [4]: 10.59

Cn1c(=O)[nH]c2c(Cl)cc3c(c21)CN(CC(F)(F)F)C(=O)[C@H](CC(=O)N1CCC(N2CCc4ccccc4NC2=O)CC1)C3
pIC50 [5]: 5.09
concentration [6]: 170 nM
fraction unbound [7]: 0.023
concentration [19]: 40 nM
remaining at 10 min [1]: 35%
remaining at 10 min [2]: 75%
remaining at 10 min [3]: 36%
Cmax [8]: 96 nM
Activity [9]: 85%
Activity [10]: 57%
Cmax [11]: 35 nM
Papp B→A [12]: 19.6 ×10⁻⁶ cm/s
Activity [20]: 79%
solubility [13]: < 1 µg/mL
pIC50 [14]: 10.22
Activity [15]: 87%
Papp [18]: 19.2 ×10⁻⁶ cm/s
bioavailability [21]: 1%
Papp A→B [16]: < 1.5 ×10⁻⁶ cm/s
pKi [4]: 10.82

O=C(C[C@@H]1Cc2cc(Cl)c3[nH]ncc3c2CN(CC(F)(F)F)C1=O)N1CCC(N2CCc3ccccc3NC2=O)CC1
pIC50 [5]: 7.00
pKi [4]: 10.34

O=C(C[C@@H]1Cc2cc(Cl)c3c(c2CN(CC(F)(F)F)C1=O)C(F)(F)C(=O)N3)N1CCC(N2CCc3ccccc3NC2=O)CC1
remaining at 10 min [1]: 35%
remaining at 10 min [2]: 8.1%
remaining at 10 min [3]: 22%
Cmax [8]: 480 nM
pKi [4]: 10.16

O=C(C[C@@H]1Cc2cc(Cl)c3[nH]cnc3c2CN(CC(F)(F)F)C1=O)N1CCC(N2CCc3ccccc3NC2=O)CC1
remaining at 10 min [1]: 7%
remaining at 10 min [2]: 24%
remaining at 10 min [3]: 26%
pKi [4]: 9.77

O=C(C[C@@H]1Cc2cc(Cl)c3[nH]c(=O)oc3c2CN(CC(F)(F)F)C1=O)N1CCC(n2c(=O)[nH]c3ncccc32)CC1
remaining at 10 min [1]: 64%
remaining at 10 min [2]: 63%
remaining at 10 min [3]: 49%
Cmax [8]: 36 nM
pKi [4]: 9.92

N#Cc1c[nH]c2c(Cl)cc3c(c12)CN(CC(F)(F)F)C(=O)[C@H](CC(=O)N1CCC(N2CCc4ccccc4NC2=O)CC1)C3
remaining at 10 min [1]: 11%
remaining at 10 min [2]: 26%
remaining at 10 min [3]: 38%
pKi [4]: 10.22

CCn1c(=O)[nH]c2c(Cl)cc3c(c21)CN(CC(F)(F)F)C(=O)[C@H](CC(=O)N1CCC(N2CCc4ccccc4NC2=O)CC1)C3
Activity [22]: 67%
remaining at 10 min [1]: 22%
remaining at 10 min [2]: 59%
remaining at 10 min [3]: 44%
Cmax [8]: 230 nM
Cmax [11]: 230 nM
pIC50 [14]: 10.05
pKi [4]: 10.85
